Measured values gathered from unrelated publications.
Lines come from different studies, so protocols differ.
HTR1E: 5-hydroxytryptamine receptor 1E (HTR1E, Homo sapiens, UniProt P28566)
APC: Adenomatous polyposis coli protein (APC, Homo sapiens, UniProt P25054)
AVPR2: Vasopressin V2 receptor (AVPR2, Homo sapiens, UniProt P30518)
Palmitoyl-protein thioesterase 1: Palmitoyl-protein thioesterase 1 (Homo sapiens, UniProt P50897)

SMILES	target	assay	endpoint	value
CCN1CCC[C@H]1CNC(=O)c1c(O)c(Cl)cc(Cl)c1OC	HTR1E	G protein activation, agonist, BRET	EC50	0.49 µM
CSc1nccc(C(=O)N[C@@H](CCC(=O)O)C(=O)N[C@@H](Cc2ccc3ccccc3c2)C(=O)N[C@@H](CC(C)C)C(=O)N[C@@H]2C[C@H]2c2ccccc2)n1	APC	binding, SPR	Kd	0.38 µM
CCCCCCCC/C=C\CCCCCCCC(=O)O	Myoglobin (MB, Homo sapiens, UniProt P02144, K46M)	binding, absorbance	Kd	13.1 µM
CC1=NN(/C(=N\c2ccccc2C)Nc2nnc(C)s2)C(c2ccc(C)cc2)S1 (stereo not drawn)	AVPR2	cAMP, positive allosteric modulator	EC50	20.8 µM
CC(C)C[C@H](NC(=O)[C@H](Cc1ccc2ccccc2c1)NC(=O)[C@H](CCC(=O)O)NC(=O)c1cccc(Br)c1)C(=O)NC1CC1c1ccccc1 (stereo partly drawn)	APC	ligand displacement, FP	IC50	11.2 µM
CC1=NN(/C(=N/c2nnc(C)s2)Nc2ccc(C)c(C)c2)C(c2ccsc2)S1 (stereo not drawn)	AVPR2	cAMP, positive allosteric modulator	EC50	> 50 µM
CO[C@H]1C[C@@H]2CC[C@@H](C)[C@@](O)(O2)C(=O)C(=O)N2CCCC[C@H]2C(=O)O[C@H]([C@H](C)C[C@@H]2CC[C@@H](OC(=O)C(C)(CO)CO)[C@H](OC)C2)CC(=O)[C@H](C)/C=C(\C)[C@@H](O)[C@@H](OC)C(=O)[C@H](C)C[C@H](C)/C=C/C=C/C=C/1C	Ferroptosis suppressor protein 1 (AIFM2, Homo sapiens, UniProt Q9BRQ8)	binding, ITC	Kd	~5.28 µM
CC(C)C[C@H](NC(=O)[C@H](Cc1ccc2ccccc2c1)NC(=O)[C@H](CCC(=O)O)NC(=O)c1ccnc(F)c1)C(=O)NC1CC1c1ccccc1 (stereo partly drawn)	APC	ligand displacement, FP	IC50	42.7 µM
CC1=NN(/C(=N\c2ccc(Br)cc2)Nc2nnc(C)s2)C(c2ccc(C)cc2)S1 (stereo not drawn)	AVPR2	cAMP, positive allosteric modulator	EC50	17.6 µM
N#C[C@@]12C[C@@H]1[C@@H](n1cnc3c(N[C@@H](C4CCC4)C4CC4)nc(I)nc31)[C@H](O)[C@@H]2O	Adenosine receptor A3 (ADORA3, Homo sapiens, UniProt P0DMS8)	ligand displacement, radioligand	Ki	> 1 µM
CC1=NN(/C(=N/c2nnc(C)s2)Nc2ccc(C)c(C)c2)C(c2cccnc2)S1 (stereo not drawn)	AVPR2	cAMP, positive allosteric modulator	EC50	> 50 µM
Nc1nnc(-c2ccccc2O)cc1N1CCN(Cc2ccc(OCCOCCNc3cccc4c3C(=O)N(C3CCC(=O)NC3=O)C4=O)c(F)c2)CC1 (stereo not drawn)	SWI/SNF-related matrix-associated actin-dependent regulator of chromatin subfamily A member 2 (SMARCA2, Homo sapiens, UniProt P51531)	protein level, degrader, western blot	DC50	0.064 µM
O=C(CCCCCN1CCN(c2ccccc2-c2ccccc2)CC1)NC1CCCc2ccccc21 (stereo not drawn)	HTR1E	G protein activation, agonist, BRET	EC50	1.75 µM
OC(c1cc(C(F)(F)F)nc2c(C(F)(F)F)cccc12)C1CCCCN1 (stereo not drawn)	Palmitoyl-protein thioesterase 1	binding, MST	Kd	0.226 µM
CC1=NN(/C(=N/c2nnc(C)s2)Nc2ccc(C)c(C)c2)C(c2ccc(-c3ccccc3C(F)(F)F)cc2)S1 (stereo not drawn)	AVPR2	cAMP, positive allosteric modulator	EC50	36 µM
N=C(N)NCCC[C@H](NC(=O)[C@@H](NC(=O)[C@H](Cc1cscn1)NC(=O)CCc1ccccc1)C1CCCCC1)C(=O)c1nc2ccccc2s1	Transmembrane protease serine 6 (Homo sapiens, UniProt Q8IU80)	cell-free assay	Ki	~0.005 µM
CSc1cccc(C(=O)N[C@@H](CCC(=O)O)C(=O)N[C@@H](Cc2ccc3ccccc3c2)C(=O)N[C@@H](CC(C)C)C(=O)NC2CC2c2ccccc2)c1 (stereo partly drawn)	APC	ligand displacement, FP	IC50	52.5 µM

SMILES	target	assay	endpoint	value
CN(C)c1ncnc2c1ncn2[C@@H]1O[C@H](CO)[C@@H](O)[C@H]1O	Adenosine receptor A3 (ADORA3, Homo sapiens, UniProt P0DMS8, L264A)	G protein activation, agonist	EC50	4 µM
CCCNC(=O)NS(=O)(=O)c1ccc(Cl)cc1	Palmitoyl-protein thioesterase 1	binding, MST	Kd	0.201 µM
Cc1ccc(N/C(=N\c2nnc(C(C)(C)C)s2)N2N=C(C(C)(C)C)SC2c2cc(F)c(F)c(F)c2)cc1C (stereo not drawn)	AVPR2	cAMP, positive allosteric modulator	EC50	> 50 µM
CCN(CC)Cc1cc(Nc2ccnc3cc(Cl)ccc23)ccc1O	Palmitoyl-protein thioesterase 1	binding, MST	Kd	0.076 µM
CC1=NN(/C(=N/c2nnc(C)s2)Nc2ccc(C)c(C)c2)C(c2ccc(F)cc2)S1 (stereo not drawn)	AVPR2	cAMP, positive allosteric modulator	EC50	> 50 µM
COC(=O)[C@]12CCC(C)(C)C[C@H]1[C@H]1C(=O)C=C3[C@@]4(C)C=C(C#N)C(=O)C(C)(C)[C@@H]4CC[C@@]3(C)[C@]1(C)CC2	Epidermal growth factor receptor (EGFR, Homo sapiens, UniProt P00533)	binding, MST	Kd	79 µM
CC(C)C[C@H](NC(=O)[C@H](CC1CC1)NC(=O)[C@H](CCC(=O)O)NC(=O)c1ccncn1)C(=O)NC1CC1c1ccccc1 (stereo partly drawn)	APC	binding, SPR	Kd	32 µM
CN(C)CCCN1c2ccccc2Sc2ccc(Cl)cc21	HTR1E	G protein activation, agonist, BRET	EC50	2.08 µM
CC1=NN(/C(=N/c2nnc(C)s2)Nc2ccc(C)c(C)c2)C(c2ccc(F)c(F)c2)S1 (stereo not drawn)	AVPR2	cAMP, positive allosteric modulator	EC50	> 50 µM
COc1cccc(C(=O)N[C@@H](CCC(=O)O)C(=O)N[C@@H](Cc2ccc3ccccc3c2)C(=O)N[C@@H](CC(C)C)C(=O)NC2CC2c2ccccc2)c1 (stereo partly drawn)	APC	ligand displacement, FP	IC50	38.9 µM
Cc1ccc(Sc2ccccc2N2CCNCC2)c(C)c1	HTR1E	G protein activation, agonist, BRET	EC50	1.96 µM
CSc1ncc(Br)c(C(=O)N[C@@H](CCC(=O)O)C(=O)N[C@@H](Cc2ccc3ccccc3c2)C(=O)N[C@@H](CC(C)C)C(=O)N[C@@H]2C[C@H]2c2ccccc2)n1	APC	binding, SPR	Kd	0.23 µM
CN1CCc2cc(Cl)c(O)cc2[C@@H](c2ccccc2)C1	HTR1E	G protein activation, agonist, BRET	EC50	3.9 µM
CN1CCN(Cc2ccc(CNc3cccc4c3CN(C)N(C3CCC(=O)NC3=O)C4=O)cc2)CC1 (stereo not drawn)	Cereblon/Casein kinase I alpha (CSNK1A1/CRBN, Homo sapiens, UniProt P48729+Q96SW2)	protein level, degrader, luciferase	DC50	0.092 µM
CC(C)=CCNc1ncnc2c1ncn2[C@@H]1O[C@H](CO)[C@@H](O)[C@H]1O	Adenosine receptor A3 (ADORA3, Homo sapiens, UniProt P0DMS8, I253Q)	G protein activation, agonist	EC50	0.08 µM
CCCN1C[C@H](CSC)C[C@@H]2c3cccc4[nH]cc(c34)C[C@H]21	HTR1E	G protein activation, agonist, BRET	EC50	1.9 µM
